The values that follow come from ChEMBL document CHEMBL1141824, “The antiproliferative effect of acridone alkaloids on several cancer cell lines” (J Nat Prod, 1999).

Common to all, as to type: functional, cell-based
One assay concerns CCRF-HSB-2. Description: Antiproliferative activity against human CCRF-HSB-2 cells after 3 days by alamar blue assay. To be noted: CCRF-HSB-2, 72 h. Summed up:
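Suspension line maintained in RPMI1640 with 10% FBS. 10⁴ cells per well were preincubated 24 h, then mixed with an equal volume of serially diluted samples (DMSO up to 0.4%) and exposed for 3 days. Staining was alamar Blue for 24 h. Growth was expressed as % of untreated control from blank-subtracted A570−A595. Triplicate points.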

The next assay concerns A549. Briefly: Antiproliferative activity against human A549 cells after 3 days by alamar blue assay. As to conditions: A549, 72 h. Summed up: (§1)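 Cells kept in DMEM with 10% heat-inactivated FBS. 2×10^3 cells per well were grown 24 h, then an equal volume of medium with serial sample dilutions was added (DMSO ≤0.4%). After 3 days, alamar Blue was added for 6 h. Proliferation was taken as blank-corrected (A570−A595) as % of untreated growth control. Triplicates.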

The subject of a further assay is TGBC11TKB. Description: Antiproliferative activity against human TGBC11TKB cells after 3 days by alamar blue assay. As to conditions: 72 h. The gist of the method: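 TGBC11TKB, a lymph-node-metastasized gastric cancer line, was grown in DMEM with 5% FBS. 2×10^3 cells per well were plated, grown 24 h, then given medium with serial dilutions (final DMSO ≤0.4%) for 3 days. alamar Blue was then added for 6 h. Read-out was blank-corrected A570−A595 as % of untreated control, in triplicate.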

The next assay deals with B16. Description: Antiproliferative activity against mouse B16 cells after 3 days by alamar blue assay. To be noted: B16, 72 h. The gist of the method:
as §1

For `Cn1c2ccccc2c(=O)c2c(O)cc3c(c21)C=CC(C)(C)O3` [NORACRONYCINE], the IC50 with CCRF-HSB-2, with A549, in the assay on TGBC11TKB and with B16 was more than 40 µM throughout.
`CC1(C)C=Cc2c(cc(O)c3c(=O)c4ccccc4[nH]c23)O1`: the IC50 amounted to 3.1 µM in the assay on CCRF-HSB-2, 6.37 µM with A549, 2.07 µM in the assay on TGBC11TKB and 5.05 µM with B16.
The like results for `COc1cc(O)c2c(=O)c3ccc(OC)c(O)c3n(C)c2c1` [GRANDISINE I] were, in that order, 29.2 µM, 24.4 µM, 19.3 µM and more than 40 µM.
Regarding `COc1cc(O)c2c(=O)c3cccc(O)c3n(C)c2c1OC` [CITRUSININE-I], the IC50 in the assay on CCRF-HSB-2, in the assay with A549, in the assay with TGBC11TKB and in the assay with B16 was more than 40 µM in each case.
Consider `CC(C)=CCc1c(O)cc(O)c2c(=O)c3ccccc3n(C)c12` [GLYCOCITRINE II], for which the IC50 in the assay with CCRF-HSB-2, with A549, with TGBC11TKB and in the assay on B16 was more than 40 µM in each case.
For the molecule `CC(C)=CCc1c2c(c3c(c1O)c(=O)c1ccccc1n3C)C=CC(C)(C)O2`, the IC50 in the assay on CCRF-HSB-2, with A549, with TGBC11TKB and in the assay on B16 was more than 40 µM in each case.
Regarding `COc1cc(O)c2c(=O)c3ccc(O)c(OC)c3n(C)c2c1` [CITPRESSINE II], the IC50 in the assay with CCRF-HSB-2, in the assay on A549, in the assay with TGBC11TKB and in the assay with B16 was more than 40 µM each time.
In the case of `Cn1c2c(O)cccc2c(=O)c2c(O)cc3c(c21)C=CC(C)(C)O3`, the IC50 is 23.6 µM in the assay with CCRF-HSB-2, more than 40 µM in the assay with A549, 16.2 µM in the assay on TGBC11TKB and more than 40 µM in the assay on B16.
Regarding `CC(C)=CCc1c2c(c3c(c1O)c(=O)c1cccc(O)c1n3C)C=CC(C)(C)O2`, the half-maximal inhibitory concentration (IC50) with CCRF-HSB-2 stood at 5.41 µM; with A549, 9.37 µM; with TGBC11TKB, 2.13 µM; with B16, 8.04 µM.
Turning to `COc1ccc2c(=O)c3c(O)cc4c(c3n(C)c2c1OC)C=CC(C)(C)O4` [CITRACRIDONE II], the IC50 in the assay with CCRF-HSB-2, in the assay on A549, in the assay with TGBC11TKB and in the assay on B16 was more than 40 µM in each case.
Turning to `COc1cc(O)c2c(=O)c3cccc(O)c3n(C)c2c1CC=C(C)C` [GLYCOCITRINE I], the IC50 in the assay with CCRF-HSB-2, in the assay on A549, with TGBC11TKB and in the assay on B16 was more than 40 µM in each case.
As for `CC1(C)C=Cc2c(cc(O)c3c(=O)c4cccc(O)c4[nH]c23)O1` [ATOLAPHYLLIDINE], the IC50 is 4.65 µM in the assay with CCRF-HSB-2, 6.98 µM in the assay on A549, 2.83 µM in the assay with TGBC11TKB and 5.58 µM with B16.
The like results for `COc1c(O)ccc2c(=O)c3c(O)cc4c(c3n(C)c12)C=CC(C)(C)O4` [CITRACRIDONE I] were, in that order, more than 40 µM, more than 40 µM, more than 40 µM and more than 40 µM.
Consider `CC(C)=CCc1c2c(c3[nH]c4c(O)cccc4c(=O)c3c1O)C=CC(C)(C)O2` [ATALAPHYLLININE], for which the IC50 in the assay on CCRF-HSB-2 worked out at 2.5 µM; with A549 it was 6.26 µM; with TGBC11TKB, 1.43 µM; in the assay on B16 it was 4.63 µM.
The like results for `COc1cc2c(c3[nH]c4ccccc4c(=O)c13)C=CC(C)(C)O2` were, in that order, more than 40 µM, more than 40 µM, more than 40 µM and more than 40 µM.
